Bioassay records from PubChem.
Hits are enriched below; roughly 1.6% of the tested compounds scored in any of these assays.
ASAP1 GAP inh: inhibitors of human ASAP1 ArfGAP activity | inhibition, % at 16.5 µM | ASAP1-stimulated ARF1 GTP hydrolysis, GDP FP detection | hit rate 0.19% among 360,000 | AID 624377; in the data active means inhibition above about 25%;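 further: 0% = vehicle with enzyme and substrate and 100% = no enzyme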
ARFGAP1 inh: inhibitors of rat ARFGAP1. Q62848. Arfgap1-stimulated ARF1 GTP hydrolysis, GDP FP detection. inhibition, % at 16.5 µM. hit rate 0.26% among 360,000;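 active means inhibition above a per-plate limit, mean inhibition of low control wells plus 3 SD, cut at about 25% in these data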;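 further: 0% = DMSO wells with enzyme and 100% = wells lacking Arfgap1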
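Replicates: Single well per compound | Assay system: Truncated rat Arfgap1 GAP domain | Control set: No-Arfgap1 wells (100%) versus DMSO full-reaction wells (0%) | Times: Enzyme reaction 120 min at 25 °C after 20 min preincubation | Reagent: Human ARF1(Δ1-17)-GTP substrate | Measured by: Tracer-displacement fluorescence polarization with EDTA stop, 620/688 nm | Measure: Percent inhibition of Arfgap1-stimulated GTP hydrolysis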
Cardio protect: myocardial damage modulation in H9c2 cells. hit rate 0.63% among 360,000. protection from H2O2 cell death, % at 20 µM. H9c2 cardiomyocytes, H2O2 injury protection, ATPLite, 2 h;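 active means compounds giving at least 50% protection of heart cells from peroxide-induced death in the single-dose screen, raw or plate-pattern-corrected value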;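 further: 0% = DMSO wells with peroxide and 100% = DMSO wells without peroxide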
Neddylation inh: cullin neddylation inhibition; TR-FRET cullin neddylation, biochemical; inhibition, % at 25 µM; hit rate 0.58% among 360,000; in the data active means inhibition above about 36%
Target sequence (P61081 whole entry, looked up): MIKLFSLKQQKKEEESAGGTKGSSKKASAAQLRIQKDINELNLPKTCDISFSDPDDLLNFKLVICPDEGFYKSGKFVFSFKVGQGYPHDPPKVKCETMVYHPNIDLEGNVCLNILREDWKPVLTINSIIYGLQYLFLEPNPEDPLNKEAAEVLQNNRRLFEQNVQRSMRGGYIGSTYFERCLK
Target sequence (Q13564 whole entry, looked up): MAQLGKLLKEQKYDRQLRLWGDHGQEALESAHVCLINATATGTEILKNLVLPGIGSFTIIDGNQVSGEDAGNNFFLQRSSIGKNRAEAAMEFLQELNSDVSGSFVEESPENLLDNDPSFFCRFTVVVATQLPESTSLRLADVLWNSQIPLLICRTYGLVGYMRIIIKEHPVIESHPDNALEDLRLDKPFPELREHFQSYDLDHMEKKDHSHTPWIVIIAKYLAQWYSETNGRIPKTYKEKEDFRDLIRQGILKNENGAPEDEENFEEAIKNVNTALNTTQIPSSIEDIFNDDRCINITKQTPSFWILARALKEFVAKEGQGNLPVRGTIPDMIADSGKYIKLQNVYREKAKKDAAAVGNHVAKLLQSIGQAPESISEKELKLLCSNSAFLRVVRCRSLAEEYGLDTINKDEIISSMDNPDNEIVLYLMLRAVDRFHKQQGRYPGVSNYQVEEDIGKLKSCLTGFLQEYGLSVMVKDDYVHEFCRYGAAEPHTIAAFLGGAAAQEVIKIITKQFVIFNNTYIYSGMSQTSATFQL
ASAP1 inh confirm: confirmation of human ASAP1 inhibitors; shares compounds with ASAP1 GAP inh; ASAP1-stimulated Arf1 GTPase, GDP fluorescence polarization; inhibition, % at 16.5 µM; hit rate 37% among 620; AID 624431;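 active means mean inhibition over triplicates exceeds the hit threshold derived for the earlier primary screening run, cut at about 25% in these data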
* = called active by the depositor; x = not tested or not shown.

SMILES	ASAP1 GAP inh	ARFGAP1 inh	Cardio protect	Neddylation inh	ASAP1 inh confirm
CCN1C[C@@H]2[C@@H]3C(=O)N(Cc4ccccc4)C(=O)[C@@H]3[C@](Cc3ccccc3)(C1=O)N2C(=O)c1ccc(Cl)cc1	56*	7	-4	-19	1
CCCCCC(=O)N1C[C@@H](n2cc(C3CC3)nn2)[C@H](O)C[C@@H]1c1ccc(C)cc1	14	6	-4	1	x
Cc1cc(C)cc(NC(=O)CSc2nc(CSc3ccc(Cl)cc3)cc(=O)[nH]2)c1	26*	11	-6	2	-4
CC1(C(=O)NS(=O)(=O)c2ccc3c(c2)CCO3)CCN1C(=O)COc1ccc(Cl)cc1 (stereo not drawn)	7	0	7	-6	x
COC(=O)C1=C(C)N(Cc2ccc(F)cc2)C(=S)NC1c1cccc(Br)c1 (stereo not drawn)	8	17	x	x	x
CC(NC(=O)c1ccc(CS(=O)(=O)c2ccc(Cl)cc2)o1)c1ccc2c(c1)OCCO2 (stereo not drawn)	27*	5	10	-3	3
COC(=O)C1=C(C)N(Cc2ccccc2C(F)(F)F)C(=NCc2ccccc2C(F)(F)F)NC1c1cccc(F)c1 (stereo not drawn)	-6	9	x	x	x
O=C(NCC1CCCO1)c1ccc[nH]1 (stereo not drawn)	27*	10	6	3	-5
O=C(N=Nc1c(O)[nH]c2c(Cl)cc(Cl)cc12)c1ccccc1O	1	-11	x	x	x
COc1ccc(Cl)cc1NC(=O)COC(=O)c1cc(C)oc1C	25*	6	-1	-21	16
O=C(N/N=C/c1ccccn1)c1cc(-c2ccc(Br)cc2)nc2ccccc12	1	-7	45	46*	x
CN(C)C(=O)C[C@@H]1CC[C@@H](NC(=O)C2CCC2)[C@@H](CO)O1	-6	7	x	-8	x
CCCc1nc2ccc(NC(C)=O)cc2c(=O)n1Cc1ccc(Cl)cc1	28*	9	-7	13	14
Cc1cc2c(nc1C)CCCN2S(=O)(=O)c1ccc(C#N)cc1	2	7	x	x	x
C=CCN(c1ccccc1OC)S(=O)(=O)c1cccc(C(=O)OCC(=O)N2CCOCC2)c1	76*	-4	-2	2	6
CCOC(=O)C1=CCN(S(=O)(=O)c2ccccc2F)C1c1ccc(Br)cc1 (stereo not drawn)	-11	10	x	x	x
N#Cc1cc(-c2ccccc2)oc1/N=C/c1ccccc1O	-8	-4	0	x	x
CCOC(=O)C1CCN(c2nc(N)c3c(N)nc(SCC(=O)O)cc3c2C#N)CC1	41*	38*	-17	16	25*
COc1cc(/C=C/C(=O)Nc2cc(C(F)(F)F)ccc2Cl)cc(OC)c1OC	25*	2	8	x	14
COCCNc1nc(C)c(C(C)=O)s1	26*	-7	-7	-13	3
CN(c1cccnc1)c1ccc(NC(=O)Cc2c[nH]c3ccccc23)cc1Br	15	14	x	x	x
CCOC(=O)C1CCCN(C(=O)c2cccc(S(=O)(=O)N(Cc3ccccc3)c3ccccc3OC)c2)C1 (stereo not drawn)	29*	-6	2	2	0
O=C(N/N=C/c1cn(-c2ccccc2)nc1-c1cccs1)c1ccc(Cl)cc1	-1	3	6	33	x
COc1cn(-c2ccccc2)nc1C(=O)Nc1ccc(C)cc1	12	3	-9	28	x
O=c1[nH]c(Nc2ccc(F)cc2)cc2ccccc12	37*	43*	8	-19	32*
SMILES	ASAP1 GAP inh	ARFGAP1 inh	Cardio protect	Neddylation inh	ASAP1 inh confirm
Cn1cccc1Cc1nnc(SCC(=O)N2CCOCC2)n1-c1ccc(F)cc1	25*	9	6	-4	1
Cc1cc(C)c(S(=O)(=O)c2ccccc2)c(OC(=O)c2c(F)cccc2F)n1	26*	21	7	11	11
C=CC[C@@H](CC(=O)N[C@@H](CO)Cc1ccccc1)C(=O)N[C@H](COC(=O)[C@@H](CC=C)Cc1ccc(F)cc1)Cc1c[nH]c2ccccc12	32*	1	0	-19	12
Cc1ccc(CN2C(=O)CSCC2(C)C(=O)NC(C)C)cc1 (stereo not drawn)	0	-8	x	1	x
Nc1ccc(N2CCCCC2)c2nonc12	25*	6	-4	-26	13
O=C(Cn1[nH]c(=O)c2ccccc2c1=O)OCC(=O)c1ccccc1	-3	-1	44	4	x
Cc1ccc(S(=O)(=O)NCCNc2ccc([N+](=O)[O-])cc2)cc1	29*	-2	-6	-39	1
O=C(OCc1cn([C@H]2CN(C(=O)c3cccs3)[C@@H](c3ccccc3)C[C@@H]2O)nn1)c1ccccc1	-5	-2	-1	-4	x
C[C@H](O)[C@@H]1CN2CCc3ccc(-c4ccc5c(c4)OCO5)cc3[C@@H]2C[C@@H]1N(C)Cc1ccccc1	4	0	x	x	x
O=C(COC(=O)C1CC2CCCC(C1)C2=O)NC1CCCCC1 (stereo not drawn)	26*	7	-3	15	-3
